Consider four molecules from ChEMBL document CHEMBL4725432, “Dethioacylation by Sirtuins 1-3: Considerations for Drug Design Using Mechanism-Based Sirtuin Inhibition” (ACS Med Chem Lett, 2020).

Active and inactive are the calls of the source. Residues, ends and D or L forms follow the SMILES beside them. *: point of attachment. Cbz = O=C(OCc1ccccc1)*; NHiPr = CC(C)N*

Series [1] concerns the target T1, NAD-dependent protein deacetylase sirtuin-2 (Homo sapiens) (UniProt Q8IXJ6).
T1 sequence (whole entry): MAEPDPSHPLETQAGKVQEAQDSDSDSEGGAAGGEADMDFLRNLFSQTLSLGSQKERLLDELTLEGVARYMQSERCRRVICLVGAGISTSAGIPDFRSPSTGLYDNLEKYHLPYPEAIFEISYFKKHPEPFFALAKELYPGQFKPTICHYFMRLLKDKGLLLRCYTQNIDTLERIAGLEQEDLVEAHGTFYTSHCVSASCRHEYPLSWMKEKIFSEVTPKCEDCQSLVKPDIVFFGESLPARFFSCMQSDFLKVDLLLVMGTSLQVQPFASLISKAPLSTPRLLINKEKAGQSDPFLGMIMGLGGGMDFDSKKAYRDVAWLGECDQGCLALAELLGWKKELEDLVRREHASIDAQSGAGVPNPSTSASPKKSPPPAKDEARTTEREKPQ
The series can be described thus: Inhibition of human recombinant SIRT2 expressed in Escherichia coli in presence of acyl peptide acetyl-H3K9 as substrate at 100 uM incubated for 5 mins by HPLC analysis relative to control.

Series [2] deals with T2, NAD-dependent protein deacetylase sirtuin-1 (Homo sapiens, UniProt Q96EB6).
T2 sequence (Q96EB6 whole entry): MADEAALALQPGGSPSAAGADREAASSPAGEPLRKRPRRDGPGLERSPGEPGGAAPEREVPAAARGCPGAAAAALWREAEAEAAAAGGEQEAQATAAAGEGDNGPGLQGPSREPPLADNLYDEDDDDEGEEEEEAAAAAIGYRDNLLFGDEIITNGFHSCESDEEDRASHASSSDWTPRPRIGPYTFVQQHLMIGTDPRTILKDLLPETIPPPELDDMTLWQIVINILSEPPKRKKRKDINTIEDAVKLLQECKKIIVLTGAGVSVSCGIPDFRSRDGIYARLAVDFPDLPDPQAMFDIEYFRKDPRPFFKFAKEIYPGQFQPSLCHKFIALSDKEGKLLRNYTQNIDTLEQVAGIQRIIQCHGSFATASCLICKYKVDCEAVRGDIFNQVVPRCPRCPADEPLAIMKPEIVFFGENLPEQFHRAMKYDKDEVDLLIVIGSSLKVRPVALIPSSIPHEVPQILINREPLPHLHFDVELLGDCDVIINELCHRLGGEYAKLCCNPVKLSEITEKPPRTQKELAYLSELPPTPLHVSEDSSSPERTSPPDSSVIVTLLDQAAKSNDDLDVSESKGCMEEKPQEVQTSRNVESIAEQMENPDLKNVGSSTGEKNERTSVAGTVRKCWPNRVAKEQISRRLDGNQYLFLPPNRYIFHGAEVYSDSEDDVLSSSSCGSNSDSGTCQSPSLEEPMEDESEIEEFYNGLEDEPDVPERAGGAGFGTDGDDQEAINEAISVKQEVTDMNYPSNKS
The experiment in a line: Inhibition of human recombinant SIRT1 expressed in Escherichia coli in presence of acyl peptide acetyl-H3K9 as substrate incubated for 5 mins by HPLC analysis.

In series [3] the target is T3, NAD-dependent protein deacetylase sirtuin-3, mitochondrial (Homo sapiens) (UniProt Q9NTG7).
T3 sequence (whole entry): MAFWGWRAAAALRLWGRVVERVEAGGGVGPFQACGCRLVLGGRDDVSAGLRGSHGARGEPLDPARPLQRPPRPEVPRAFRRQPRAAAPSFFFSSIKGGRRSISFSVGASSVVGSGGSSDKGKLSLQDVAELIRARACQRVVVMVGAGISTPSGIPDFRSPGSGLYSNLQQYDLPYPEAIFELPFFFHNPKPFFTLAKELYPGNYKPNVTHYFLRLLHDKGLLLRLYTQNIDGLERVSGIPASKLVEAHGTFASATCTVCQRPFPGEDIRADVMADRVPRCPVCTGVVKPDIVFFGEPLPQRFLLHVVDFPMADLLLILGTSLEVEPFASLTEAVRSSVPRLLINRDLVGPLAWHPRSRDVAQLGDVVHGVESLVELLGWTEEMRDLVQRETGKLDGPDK
The experiment in a line: Inhibition of human recombinant N-terminal GST-tagged SIRT3 (102 to 399 residues) deacetylation activity in presence of substrate and NAD+ at 15 uM after 60 mins measured by reversed-phase UPLC-MS analysis relative to control.

In series [4] the target is T4, NAD-dependent protein deacetylase sirtuin-1 (Homo sapiens) (UniProt Q96EB6).
T4 sequence (whole entry): T2 sequence (Q96EB6 whole entry)
The experiment in a line: Inhibition of human recombinant N-terminal GST-tagged SIRT1 (193 to 741 residues) deacetylation activity in presence of substrate and NAD+ at 15 uM after 60 mins by reversed-phase UPLC-MS analysis relative to control.

Series [5] concerns the target T3, NAD-dependent protein deacetylase sirtuin-3, mitochondrial (Homo sapiens). The series can be described thus: Inhibition of human recombinant SIRT3 expressed in Escherichia coli BL21 in presence of acyl peptide acetyl-H3K9 as substrate at 100 uM incubated for […] mins by HPLC analysis relative to control. Conditions: time 5.0 min.
Series [6] deals with T4, NAD-dependent protein deacetylase sirtuin-1 (Homo sapiens). The experiment in a line: Inhibition of human N-terminal GST-tagged SIRT1 (193 to 741 residues) expressed in Escherichia coli preincubated with NAD+ for 30 mins using Ac-Gln-Pro-Lys-Lys(Ac)-AMC (oxo-10) as substrate at 1 to 100 uM measured after 90 mins by fluorescence assay. Conditions: dose microM 1-100, time 120.0 min. The gist of the method:
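Recombinant SIRT1 (100 nM) preincubated 30 min with compound, either with or without NAD+ (500 μM), before the fluorogenic deacetylation read-out. Single-dose %-inhibition. Two independent experiments in duplicate, standard deviation.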

For series [7] the target is unchanged. The series can be described thus: Inhibition of human recombinant N-terminal GST-tagged SIRT1 (193 to 741 residues) deacetylation activity in presence of substrate and NAD+ at 15 uM after 30 mins by reversed-phase UPLC-MS analysis relative to control.
Series [8] is described as follows: Metabolic stability of compound in human serum assessed as half life incubated for >10 mins measured after 90 mins by HPLC analysis. The series is classed as ADME, cell-free.
Series [9] concerns the target T4, NAD-dependent protein deacetylase sirtuin-1 (Homo sapiens). The experiment in a line: Inhibition of SIRT1 in HEK293 cells assessed as increase in p53 acetylation co-treated with TSA at 25 uM for 6 hrs by western blot analysis. Format: cell-based. The gist of the method: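 HEK293 cells exposed 6 h to compound at 25 μM together with TSA (1 μM). Whole-cell lysates immunoblotted for Ac-p53 (K382) and total p53. Ratio Ac-p53/p53 normalized to DMSO control. Two independent experiments in duplicate, SEM.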
In general terms: A western blot detects proteins with antibodies after separation by electrophoresis.

For series [10], the target named is T1, NAD-dependent protein deacetylase sirtuin-2 (Homo sapiens). The experiment in a line: Inhibition of human recombinant C-terminal His-tagged SIRT2 (50 to 356 residues) deacetylation activity in presence of substrate and NAD+ incubated for 60 mins measured after 90 mins by fluorescence assay. The gist of the method:
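Recombinant SIRT2 (100 nM or 250 nM) incubated with fluorogenic thioacyl or oxo lysine-AMC substrates plus NAD+. Deacylation read by fluorescence. Two independent experiments in duplicate, standard deviation.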

Series [11] concerns the target T4, NAD-dependent protein deacetylase sirtuin-1 (Homo sapiens). The experiment in a line: Inhibition of human N-terminal GST-tagged SIRT1 (193 to 741 residues) expressed in Escherichia coli preincubated without NAD+ for 30 mins using Ac-Gln-Pro-Lys-Lys(Ac)-AMC (oxo-10) as substrate at 1 to 100 uM measured after 90 mins by fluorescence assay. Conditions: dose microM 1-100, time 30.0 min.

Series [12] deals with T3, NAD-dependent protein deacetylase sirtuin-3, mitochondrial (Homo sapiens). The series can be described thus: Inhibition of human N-terminal GST-tagged SIRT3 (102 to 399 residues) expressed in Escherichia coli using Ac-Gln-Pro-Lys-Lys(but)-AMC (oxo-12) as substrate at 100 uM by fluorescence assay relative to control.
For series [13], the target named is T2, NAD-dependent protein deacetylase sirtuin-1. The series can be described thus: Inhibition of human recombinant N-terminal GST-tagged SIRT1 (193 to 741 residues) expressed in Escherichia coli using Ac-Gln-Pro-Lys-Lys(Ac)-AMC (oxo-10) as substrate by fluorescence assay.
For series [14], the target named is T5, NAD-dependent protein deacetylase sirtuin-2 (Homo sapiens, UniProt Q8IXJ6).
T5 sequence (Q8IXJ6 whole entry): T1 sequence (whole entry)
The series can be described thus: Inhibition of human C-terminal His-tagged SIRT2 (50 to 356 residues) expressed in Escherichia coli using Ac-Gln-Pro-Lys-Lys(pro)-AMC (oxo-11) as substrate by fluorescence assay.

In series [15] the target is T4, NAD-dependent protein deacetylase sirtuin-1 (Homo sapiens). The series can be described thus: Inhibition of human recombinant N-terminal GST-tagged SIRT1 (193 to 741 residues) deacetylation activity in presence of substrate and NAD+ at 15 uM after 15 to 60 mins by reversed-phase UPLC-MS analysis. The following applies: time min 15-60.
Series [16] shares this target. The series can be described thus: Inhibition of human recombinant N-terminal GST-tagged SIRT1 (193 to 741 residues) deacetylation activity in presence of substrate and NAD+ at 15 uM after 15 mins by reversed-phase UPLC-MS analysis relative to control. Details: scale not given: the % may be the effect or the level left.
For series [17], the target named is T1, NAD-dependent protein deacetylase sirtuin-2 (Homo sapiens). The series can be described thus: Inhibition of human recombinant C-terminal His-tagged SIRT2 (50 to 356 residues) deacetylation activity in presence of substrate and NAD+ at 15 uM incubated 15 to 60 mins by reversed-phase UPLC-MS analysis. Conditions: time min 15-60.

As usually defined, the inhibition is the percentage by which the read-out fell short of the control. In general, IC50 refers to the concentration that inhibits the measured activity by half. Usually half-life stands for the time needed for the level to fall by half in the phase considered.

Take `CCCC(=S)NCCCC[C@H](NC(=O)OCc1ccccc1)C(=O)Nc1ccccc1`: the inhibition in series [1] came out at 88%; in [5], 23%. For the same molecule, the IC50 in [2] is 12 µM. For the same molecule, the inhibition entry in [3], in [4] and in series [6] was “inactive” each time.

For the molecule `CC(=S)NCCCC[C@H](NC(=O)OCc1ccccc1)C(=O)N[C@@H](Cc1c[nH]c2ccccc12)C(=O)NC(C)C`, the inhibition turned out to be 3% in [7] and 7% in series [4]. For the same molecule, the half-life in [8] was more than 7 h. Also, the inhibition entry in series [9] and in [6] was “Active” each time. Moreover, in [10], the inhibition entry is “inactive”.

As for `CCC(=S)NCCCC[C@H](NC(=O)OCc1ccccc1)C(=O)N[C@@H](Cc1c[nH]c2ccccc12)C(=O)NC(C)C`, the inhibition entry in series [11], in series [10] and in series [6] was “inactive” in each case. Also, the inhibition in series [12] came out at 19%. Also, the IC50 in [13] amounted to 0.51 µM; in series [14] it was 2.2 µM. The half-life in [8] was 7 h. In [15], the inhibition entry is “Active”.

In the case of `CC(=O)NCCCC[C@H](NC(=O)OCc1ccccc1)C(=O)N[C@@H](Cc1c[nH]c2ccccc12)C(=O)NC(C)C` (Cbz-Lys(Ac)-Trp-NHiPr), in series [16], the Activity is more than 80%. The inhibition in series [3] was found to be 54%. Also, the inhibition entry in series [10] and in series [17] was “inactive” each time.
